Shown are actives, neighbours in structure and some others; about 3.7% of the full set was active somewhere.
KCNQ1 act = potentiates or activates the human KCNQ1 potassium channel; P51787; AID 2648; 310,000 compounds, 0.35% hits; B-score at 10 µM; CHO-K1 KCNQ1, thallium flux FluxOR fluorescence; hits give high values;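 active means fluorescence ratio B-score, a plate-corrected score, at least three library SD, with initial intensity B-score within 5 SD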
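Test system: CHO-K1 cells stably expressing KCNQ1 / Medium: assay buffer / Also added: depolarizing K+/Tl+ stimulus, K2SO4 and Tl2SO4 each 12.5 mM in 5x stock / Incubation: 90 min dye loading and 20 min compound exposure, both at room temperature / Signal: thallium influx via FluxOR fluorescence, kinetic imaging / Evaluation: B score of baseline-normalized fluorescence ratio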
hERG protect = compounds protecting human hERG from proarrhythmic drug block; Q12809; CHO-hERG, FluxOR thallium flux, dofetilide IC70 present; AID 1511; activation (rescue from dofetilide block), less the hit threshold, % at 10 µM; 310,000 compounds, 0.51% hits;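 active means activation above the mean of controls blocked by dofetilide plus 5 SD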;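 further: thallium influx through hERG after potassium depolarization seen as dye fluorescence rise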
Kir21 inh = inhibitors of mouse Kir2.1 inward-rectifier potassium channel | B-score at 10 µM | 310,000 compounds, 0.85% hits | HEK293-Kir2.1, FluxOR thallium flux fluorescence; hits give low values | P35561 | AID 1672;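 active means fluorescence ratio B-score at or below minus 3 SD of library scores, with starting-brightness B-score within 2 SD, cut at about -4.2 in these data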;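 further: channel flux triggered by added potassium and thallium sulfate stimulus; B-score of peak minus minimum fluorescence over baseline after thallium stimulus; more negative B-score means stronger Kir2.1 block with less thallium influx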
KCNQ1 inh = inhibitors of human KCNQ1 potassium channel. P51787. CHO-K1 KCNQ1, FluxOR thallium flux fluorescence; hits give high values. B-score at 10 µM. 310,000 compounds, 1.3% hits. AID 2642;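 active means compounds whose thallium flux B-score, printed positive for inhibition, exceeds three library SD while starting fluorescence stays within three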;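 further: channel opened by potassium depolarization with thallium stimulus after 20 min compound exposure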
KCNK9 block = human KCNK9 channel inhibition. AID 488922. 310,000 compounds, 1.2% hits. HEK293 KCNK9, FluxOR thallium flux fluorescence; hits give low values. B-score at 10 µM;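 active means ratio B-score over 3 SD below the library mean, with starting fluorescence within 5 SD of its mean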;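 further: negative B-score means less thallium flux so channel inhibition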
Target sequence (Q9NPC2 whole entry, looked up): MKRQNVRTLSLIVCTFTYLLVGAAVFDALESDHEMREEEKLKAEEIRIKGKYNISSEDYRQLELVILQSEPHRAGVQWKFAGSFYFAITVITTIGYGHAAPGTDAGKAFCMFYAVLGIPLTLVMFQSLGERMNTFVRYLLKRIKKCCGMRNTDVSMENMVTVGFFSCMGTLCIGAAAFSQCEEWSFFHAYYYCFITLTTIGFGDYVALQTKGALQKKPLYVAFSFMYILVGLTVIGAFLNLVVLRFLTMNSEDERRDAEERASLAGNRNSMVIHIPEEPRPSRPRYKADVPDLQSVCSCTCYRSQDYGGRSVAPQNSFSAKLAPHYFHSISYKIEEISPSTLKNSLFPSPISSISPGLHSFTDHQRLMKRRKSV
KCNK3 block = human KCNK3 channel inhibition, primary screen | O14649 | CHO-KCNK3 thallium flux, FluxOR fluorescence; hits give low values | B-score at 10 µM | 340,000 compounds, 0.84% hits | AID 602410;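 active means B-score under library mean minus 4 SD, starting fluorescence ratio at most library mean plus 5 SD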;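 further: more negative B-score means stronger inhibition of thallium flux through KCNK3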
Target sequence (O14649 whole entry, looked up): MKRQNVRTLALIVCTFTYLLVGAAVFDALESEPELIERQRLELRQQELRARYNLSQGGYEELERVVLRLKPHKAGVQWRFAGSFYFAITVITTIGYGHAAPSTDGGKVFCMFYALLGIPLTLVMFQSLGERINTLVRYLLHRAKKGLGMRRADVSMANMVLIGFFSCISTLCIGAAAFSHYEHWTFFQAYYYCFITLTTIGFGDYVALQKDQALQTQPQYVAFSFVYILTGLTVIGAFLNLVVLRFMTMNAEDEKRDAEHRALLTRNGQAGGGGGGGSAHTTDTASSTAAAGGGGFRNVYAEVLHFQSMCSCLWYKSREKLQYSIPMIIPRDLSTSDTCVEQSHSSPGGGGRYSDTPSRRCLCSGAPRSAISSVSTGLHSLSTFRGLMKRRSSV
KCNQ1 block val = reconfirmed blocker of the human KCNQ1 potassium channel; shares compounds with KCNQ1 inh; KCNQ1 cell line, FluxOR thallium flux fluorescence; inhibition, % at 10 µM; 1,600 compounds, 93% hits;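 active means primary screen active, with duplicate mean exceeding buffer control mean plus 3 SD of buffer wells, cut at about 28% in these data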
CHO KCNQ1 ctr = counter-screen for KCNQ1 inhibitors: effect in parental CHO cells. fluorescence ratio (Tl flux) at 10 µM. parental CHO-K1, FluxOR thallium flux fluorescence ratio; hits give low values; zero means no signal rise above baseline. 1,600 compounds, 21% hits. AID 588366. shares compounds with KCNQ1 inh;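 active means mean of duplicate thallium-flux fluorescence ratios in parental host cells more than 5 SD below the buffer control mean, cut at about 0.38 in these data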;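 further: ratio is peak minus minimum fluorescence divided by baseline fluorescence; actives read low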
KCNQ1 ephys val = confirmation of human KCNQ1 potassium channel inhibitors by electrophysiology. shares compounds with KCNQ1 inh. KCNQ1-CHO cells, automated patch clamp current. calls only at 10 µM. 490 compounds, 20% hits. AID 624120;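 active means KCNQ1 current drop exceeding 3 SD of negative control wells, seen in both duplicate runs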;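 further: steady state current during a 2 s step from -80 to +40 mV; negative values mean current inhibition and positive values mean potentiation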
KCNQ2 spec = KCNQ1 inhibitor that also blocks rat KCNQ2 channel; KCNQ2 cells, FluxOR thallium flux fluorescence; shares compounds with KCNQ1 inh; inhibition, % at 10 µM; 1,600 compounds, 71% hits; AID 651746;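 active means mean percent inhibition of the KCNQ2 thallium signal more than 5 SD above the buffer-only control wells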;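 further: KCNQ2 expressed in CHO cells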
KCNQ1-KCNE1 inh = human KCNQ1/KCNE1 inhibition in KCNQ1 specificity screen; KCNQ1/KCNE1 cells, FluxOR thallium flux fluorescence; 1,600 compounds, 77% hits; inhibition, % at 10 µM; shares compounds with KCNQ1 inh;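 active means mean percent inhibition of duplicate wells above the buffer-only control mean plus 3 SD of those controls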
KCNK9 inh conf = confirmation of human KCNK9 potassium channel inhibitors; shares compounds with KCNK9 block; HEK293 KCNK9 cells, FluxOR thallium flux fluorescence; inhibition, % at 10 µM; 4,900 compounds, 43% hits; AID 492992;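 active means thallium signal inhibited by more than 5 SD of the compound-free buffer control wells, on both duplicate plates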
Kir21 sel = mouse Kir2.1 off-target activity of KCNK9 modulators; shares compounds with KCNK9 block; 4,900 compounds, 4% hits; inhibition, % at 10 µM; Kir2.1 cells, FluxOR thallium flux fluorescence;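 active means thallium signal drop more than 5 SD beyond the mean of the no-compound control wells, seen in both duplicate plates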;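 further: signal is fluorescence rise after thallium addition divided by baseline fluorescence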
KCNK9 uninduced = non-induced cell nonspecific activity of KCNK9 modulators | shares compounds with KCNK9 block | non-induced KCNK9-HEK293, FluxOR thallium flux | inhibition, % at 10 µM | 4,900 compounds, 40% hits | AID 492997;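 active means thallium signal drop beyond 5 SD of the untreated control mean, on both duplicate plates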
KCNK3 confirm = confirmation of human KCNK3 two-pore domain potassium channel inhibitors; shares compounds with KCNK3 block; CHO-KCNK3 thallium flux, FluxOR fluorescence; 0% buffer, 100% carvedilol maximal block; ratio percent of control, % at 10 µM; 2,400 compounds, 99% hits;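 active means ratio percent of control, averaged over triplicates, above buffer control mean plus 5 SD, cut at about 64% in these data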;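 further: ratio is the fluorescence rise from min to max over baseline after thallium stimulus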
KCNK3 uninduced = activity in cells without induced KCNK3 expression; shares compounds with KCNK3 block; non-induced KCNK3 parental cells, FluxOR thallium flux; hits give low values; thallium flux ratio (lower = more inhibition) at 10 µM; 2,400 compounds, 40% hits;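 active means thallium flux ratio, averaged over three wells, more than 5 SD below the buffer control mean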;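 further: host cells are CHO cells without KCNK3 induction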
A number is an active result; - = inactive; . = not tested or not shown; + = active, no number.

SMILES	KCNQ1 act	hERG protect	Kir21 inh	KCNQ1 inh	KCNK9 block	KCNK3 block	KCNQ1 block val	CHO KCNQ1 ctr	KCNQ2 spec	KCNQ1-KCNE1 inh	KCNK3 confirm	KCNK3 uninduced	others
CC(=O)OCC(=O)C1CCC2C3CC=C4CC(O)CCC4(C)C3CCC12C (centres undefined)	.	.	.	.	.	-	.	.	.	.	.	.
CCS(=O)(=O)c1ncc(Cl)c(C(=O)Nc2ccc(S(=O)(=O)N3CCC(C)CC3)cc2)n1	-	-	-	6	-7	-8.8	-	-	-	70%	124	0.12
Cc1cc(OCC(=O)Nc2ccncc2)c(C)cc1Br	-	-	-	8	-	-9.2	132	-	108%	44%	122	-	KCNQ1 ephys val=-
Cc1ccc(Cn2ccc(NC(=O)c3cc(CC(C)C)on3)n2)cc1	-	-	-	-	-	-	.	.	.	.	.	.	KCNK9 inh conf=-;Kir21 sel=-;KCNK9 uninduced=-
O=c1c2c(nc(NCCO)n1CC1CCCCC1)-c1ccccc1CC21CCCC1	-	-	-	6	-7.4	-16	91	-	104%	-	115	0.16	KCNQ1 ephys val=-
O=C(Nc1cccc(C(=O)Nc2cccc(Br)c2)c1)c1ccccc1	-	-	-	13	-	-12	116	-	111%	151%	118	-	KCNQ1 ephys val=-
CCn1c2c(c(=N)c3c1CCC3)CCC2	-	-	-	-	-	-	.	.	.	.	.	.
C[C@]12C(=O)N(c3ccc(Cl)cc3)C(=O)N1[C@@H]1c3ccccc3OC[C@@H]1[C@H]2c1ccccc1	-	-	-	-	-	-	.	.	.	.	.	.
O=C(c1cnc(N2CCN(c3ccccn3)CC2)c2ccccc12)N1CCN(c2cccc(Cl)c2)CC1	-	-	-	10	-	-9.3	102	0.38	119%	130%	97	-
COc1cc(C(=O)N2CCN(C/C=C/c3ccccc3)CC2)cc(OC)c1OC	-	-	-	-	-	-	.	.	.	.	.	.
Cc1c(Cl)cccc1NC(=S)N(CCN(C)C)C(C)c1ccco1 (centres undefined)	-	-	-	-	-	-	.	.	.	.	.	.	KCNK9 inh conf=-;Kir21 sel=-;KCNK9 uninduced=-
O=C(Nc1cccnc1)c1cc(-c2cccc(Br)c2)nc2ccccc12	-	-	-	15	-9.2	-12	148	0.31	130%	195%	156	0.1	KCNK9 inh conf=-;Kir21 sel=-;KCNK9 uninduced=38%
O=C(NC1CC1)C1=C[C@H](c2csc3ccccc23)C[C@H](OCc2ccc(CO)cc2)O1	-	-	-	-	-	-	.	.	.	.	.	.
CCOc1ccc(N(CC(=O)Nc2ccc(C)c(C)c2)S(=O)(=O)c2c(C)noc2C)cc1	-	-	-	7	-	-9.7	96	-	112%	143%	93	-	KCNQ1 ephys val=-
CC(C)Nc1nc(NC(C)C)nc(N(C#N)CCOc2ccc(Cl)cc2Cl)n1	-	-	-	14	-7.9	-12	134	0.31	128%	+	135	0.13
CC(C)(C)c1cc(C(=O)NCc2cc(F)cc3c2OCOC3)n(Cc2ccccc2)n1	-	-	-	9	-7.9	-12	134	0.37	101%	198%	135	0.13
O=C(N/N=C/c1ccccc1)c1ccc(OCc2ccccc2)cc1	-	-	-	-	-	-	.	.	.	.	.	.
Cc1cccc(OCC(=O)Nc2ccccc2N2CCCCC2)c1C	-	-	-	9	-8.4	-	102	-	88%	150%	110	-	KCNQ1 ephys val=-;KCNK9 inh conf=54%;Kir21 sel=34%;KCNK9 uninduced=42%
Cc1ccc(NC(=S)NCc2ccccc2)cc1S(=O)(=O)N1CCCCC1	-	-	-	6	-	-11	108	-	62%	-	116	-	KCNQ1 ephys val=-
Cc1[nH]nc2c1C(c1ccco1)C(C#N)=C(N)O2 (centres undefined)	-	-	-	-	-	-	.	.	.	.	.	.
COc1ccc(/C=C2\CN(Cc3ccccc3)C/C(=C\c3ccc(OC)cc3OC)C2=O)c(OC)c1	-	-	-	-	-	-	.	.	.	.	.	.
CCOC(=O)c1sc(NC(=O)CSc2n[nH]c(-c3ccncc3)n2)c(C#N)c1C	-	-	-	-	-	-	.	.	.	.	.	.
O=S(=O)(O)c1ccc(N=Nc2ccccc2)cc1	-	-	-	-	-	-	.	.	.	.	.	.
COc1cc(OC)c(-c2sc(Nc3ccccc3)n[n+]2-c2ccc(F)cc2)cc1OC	-	-	-	-	-	-	.	.	.	.	.	.
Fc1ccc(C2c3[nH]c4ccccc4c3CCN2Cc2cccn2-c2ncccn2)cc1 (centres undefined)	-	-	-	6	-7.8	-14	84	-	72%	97%	121	0.15
SMILES	KCNQ1 act	hERG protect	Kir21 inh	KCNQ1 inh	KCNK9 block	KCNK3 block	KCNQ1 block val	CHO KCNQ1 ctr	KCNQ2 spec	KCNQ1-KCNE1 inh	KCNK3 confirm	KCNK3 uninduced	others
Brc1ccc(CNCc2cccs2)cc1	-	-	-	-	-	-	.	.	.	.	.	.
CCc1ccc(CN(C)C(=O)c2cc(COc3cc(C)c(Cl)c(C)c3)on2)nc1	-	-	-	-	-	-	.	.	.	.	.	.	KCNK9 inh conf=-;Kir21 sel=-;KCNK9 uninduced=-
Cc1ccc(-n2cc(C(=O)c3cc(Cl)ccc3O)cc(C#N)c2=O)cc1	-	-	-	-	-	-	.	.	.	.	.	.
O=C(C[C@H]1C[C@H](C(=O)N2CCOCC2)[C@@]2(CCC3CCCC3)c3[nH]c4cc(-c5ccco5)ccc4c3CCN2C1=O)NCc1ccco1	.	.	.	.	.	-	.	.	.	.	.	.
CCCCn1c(NC(=O)c2ccco2)c(S(=O)(=O)c2ccc(C)cc2)c2nc3ccccc3nc21	-	-	-	-	-	-	.	.	.	.	.	.
COc1ccc(NC(=O)CSCC(=O)Nc2ccc(S(=O)(=O)N3CCCCC3)cc2)cc1	-	-	-	-	-	-	.	.	.	.	.	.

Screening data from PubChem BioAssay.
